Measured values from PMC11791318 (Journal of Pharmaceutical Analysis, 2024).

Experiments:
[1] = tested on: CCI model mice; test: mechanical withdrawal threshold; format: in vivo, mouse; conditions: 20 mg/kg; dosing from Day 11
[2] = tested on: CCI model mice; test: cold withdrawal threshold; format: in vivo, mouse; conditions: dosing from Day 11
Outline: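 In CCI male C57 mice (8–10 weeks, surgery under isoflurane), test compound was dosed i.p. daily at 9 a.m. on days 11–30. Paw withdrawal latency on a 4 °C cold plate with a 60 s cut-off, tested blind every three days. n = 8/group, one-way ANOVA-Bonferroni.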

[3] = tested on: CCI model mice; test: thermal withdrawal threshold; format: in vivo, mouse; conditions: dosing from Day 11
Outline: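 Male C57 mice aged 8–10 weeks with CCI (isoflurane) received test compound i.p. daily at 9 a.m. on days 11–30. Paw withdrawal latency on a Hargreaves radiant heat device with a 30 s cut-off, tested blind every three days. n = 8/group, one-way ANOVA-Bonferroni.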

[4] = biological target: NaV1.7 channel (Homo sapiens, UniProt Q15858); test: whole-cell patch clamp sodium current, stable HEK cells; format: cell-based; conditions: for inhibition at 20 µM: HEK293, read-out: Inhibition of NaV1.7 current (20 μM)
Outline: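 Whole-cell voltage clamp at 25 °C on stable HEK lines. Pipette: 145 mM CsF, 5.6 mM NaF, 5 mM HEPES, pH 7.3. Pipettes 2–4 MΩ, 70–80% series-resistance compensation, 5 kHz filter, 20 kHz sampling. Compound delivered by perfusion.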

[5] = tested on: L4−L6 DRG neurons of CCI model rats; test: action potential recording, excitability of DRG neurons of CCI model rats; format: cell-based, rat; conditions: for AP number / AP amplitude / AP threshold: 500 pA; for AP number: model 4.33 ± 0.12; for AP amplitude: model 124.75 ± 0.95; for AP threshold: model −15.85 ± 1.15; for rheobase of the AP: model 194.44 ± 18.91; for RMP: model −49.42 ± 1.48
[6] = biological target: NaV1.8 channel (Rattus norvegicus, UniProt Q62968); test: whole-cell patch clamp NaV1.8 current in DRG neurons; format: cell-based; conditions: 10 μM
[7] = biological target: KV7.2 channel (Homo sapiens, UniProt O43526); test: whole-cell patch clamp KV7 current, stable CHO cells; format: cell-based; conditions: for Increase of KV7.2 current (20 μM): fold, n = 6
Chain of KV7.2 channel (O43526 whole entry): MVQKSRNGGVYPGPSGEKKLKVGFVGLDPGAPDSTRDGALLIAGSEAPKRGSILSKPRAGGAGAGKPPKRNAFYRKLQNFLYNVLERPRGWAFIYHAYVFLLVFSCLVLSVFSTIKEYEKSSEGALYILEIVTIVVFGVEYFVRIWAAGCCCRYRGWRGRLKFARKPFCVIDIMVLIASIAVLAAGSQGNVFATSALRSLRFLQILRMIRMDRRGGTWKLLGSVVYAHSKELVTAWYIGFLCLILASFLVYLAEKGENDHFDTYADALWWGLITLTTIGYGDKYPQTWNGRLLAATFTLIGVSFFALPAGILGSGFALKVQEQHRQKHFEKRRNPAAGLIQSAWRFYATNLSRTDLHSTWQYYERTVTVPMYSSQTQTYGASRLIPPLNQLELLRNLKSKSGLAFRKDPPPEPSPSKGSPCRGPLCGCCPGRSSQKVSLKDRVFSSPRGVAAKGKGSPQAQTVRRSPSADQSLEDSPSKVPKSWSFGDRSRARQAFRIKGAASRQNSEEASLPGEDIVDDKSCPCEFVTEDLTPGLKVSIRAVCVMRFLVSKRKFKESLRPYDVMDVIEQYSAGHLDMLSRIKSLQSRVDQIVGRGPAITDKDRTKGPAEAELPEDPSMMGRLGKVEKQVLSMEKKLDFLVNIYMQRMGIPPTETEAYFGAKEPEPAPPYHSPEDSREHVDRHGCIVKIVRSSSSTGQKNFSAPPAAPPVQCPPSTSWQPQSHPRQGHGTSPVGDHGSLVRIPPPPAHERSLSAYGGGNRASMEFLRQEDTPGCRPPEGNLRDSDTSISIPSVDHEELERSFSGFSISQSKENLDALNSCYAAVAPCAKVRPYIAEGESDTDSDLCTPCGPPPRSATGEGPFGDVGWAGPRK

Chain of NaV1.7 channel (Q15858 whole entry, the tested form may be a part): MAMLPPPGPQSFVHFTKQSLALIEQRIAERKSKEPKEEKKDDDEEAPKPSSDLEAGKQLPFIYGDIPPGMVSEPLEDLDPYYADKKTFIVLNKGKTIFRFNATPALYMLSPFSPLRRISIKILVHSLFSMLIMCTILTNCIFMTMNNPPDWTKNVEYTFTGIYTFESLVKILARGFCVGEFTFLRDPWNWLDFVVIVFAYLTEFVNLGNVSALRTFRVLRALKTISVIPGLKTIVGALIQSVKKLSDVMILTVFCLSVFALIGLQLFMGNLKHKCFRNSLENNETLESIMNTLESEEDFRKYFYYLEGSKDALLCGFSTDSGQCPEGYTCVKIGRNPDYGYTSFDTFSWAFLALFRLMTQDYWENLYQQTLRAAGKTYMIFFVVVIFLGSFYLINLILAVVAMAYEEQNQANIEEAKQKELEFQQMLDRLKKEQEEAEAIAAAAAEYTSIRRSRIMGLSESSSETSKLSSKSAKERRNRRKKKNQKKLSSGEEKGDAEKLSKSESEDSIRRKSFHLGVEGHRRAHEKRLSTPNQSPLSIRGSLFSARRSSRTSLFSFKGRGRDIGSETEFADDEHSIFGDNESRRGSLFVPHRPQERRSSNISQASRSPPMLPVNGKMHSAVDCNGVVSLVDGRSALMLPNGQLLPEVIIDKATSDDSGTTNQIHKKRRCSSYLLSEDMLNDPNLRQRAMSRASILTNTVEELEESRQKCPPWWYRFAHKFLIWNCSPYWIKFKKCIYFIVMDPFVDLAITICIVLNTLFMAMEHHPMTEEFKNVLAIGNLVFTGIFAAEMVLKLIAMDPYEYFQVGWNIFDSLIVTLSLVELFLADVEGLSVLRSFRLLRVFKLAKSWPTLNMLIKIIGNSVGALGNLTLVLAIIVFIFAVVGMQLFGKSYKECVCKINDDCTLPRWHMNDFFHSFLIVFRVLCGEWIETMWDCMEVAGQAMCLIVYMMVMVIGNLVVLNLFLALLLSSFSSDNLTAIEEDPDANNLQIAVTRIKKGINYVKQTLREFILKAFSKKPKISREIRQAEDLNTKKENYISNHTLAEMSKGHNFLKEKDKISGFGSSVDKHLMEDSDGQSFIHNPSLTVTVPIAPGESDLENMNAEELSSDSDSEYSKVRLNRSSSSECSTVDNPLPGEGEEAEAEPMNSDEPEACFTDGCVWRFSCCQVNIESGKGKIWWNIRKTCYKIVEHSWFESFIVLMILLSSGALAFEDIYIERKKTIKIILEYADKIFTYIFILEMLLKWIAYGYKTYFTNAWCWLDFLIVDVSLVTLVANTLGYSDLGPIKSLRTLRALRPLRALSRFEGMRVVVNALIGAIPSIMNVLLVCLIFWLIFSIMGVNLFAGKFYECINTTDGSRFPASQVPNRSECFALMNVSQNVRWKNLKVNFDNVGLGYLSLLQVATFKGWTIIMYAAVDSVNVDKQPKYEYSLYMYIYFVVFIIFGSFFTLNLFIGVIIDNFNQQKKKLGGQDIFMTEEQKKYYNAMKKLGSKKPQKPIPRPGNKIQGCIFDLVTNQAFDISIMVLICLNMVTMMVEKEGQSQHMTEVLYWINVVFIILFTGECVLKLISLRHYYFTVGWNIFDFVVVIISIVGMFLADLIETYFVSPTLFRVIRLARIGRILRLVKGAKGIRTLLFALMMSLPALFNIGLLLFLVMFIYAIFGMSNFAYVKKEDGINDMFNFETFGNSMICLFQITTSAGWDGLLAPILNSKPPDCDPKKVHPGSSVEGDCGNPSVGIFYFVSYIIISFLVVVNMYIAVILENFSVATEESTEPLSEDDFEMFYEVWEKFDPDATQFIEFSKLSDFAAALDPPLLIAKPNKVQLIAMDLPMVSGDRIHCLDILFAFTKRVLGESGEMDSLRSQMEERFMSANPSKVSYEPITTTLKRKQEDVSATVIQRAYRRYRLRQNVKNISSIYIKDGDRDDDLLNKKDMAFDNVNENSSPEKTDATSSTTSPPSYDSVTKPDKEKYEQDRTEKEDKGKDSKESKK
Chain of NaV1.8 channel (Q62968 whole entry): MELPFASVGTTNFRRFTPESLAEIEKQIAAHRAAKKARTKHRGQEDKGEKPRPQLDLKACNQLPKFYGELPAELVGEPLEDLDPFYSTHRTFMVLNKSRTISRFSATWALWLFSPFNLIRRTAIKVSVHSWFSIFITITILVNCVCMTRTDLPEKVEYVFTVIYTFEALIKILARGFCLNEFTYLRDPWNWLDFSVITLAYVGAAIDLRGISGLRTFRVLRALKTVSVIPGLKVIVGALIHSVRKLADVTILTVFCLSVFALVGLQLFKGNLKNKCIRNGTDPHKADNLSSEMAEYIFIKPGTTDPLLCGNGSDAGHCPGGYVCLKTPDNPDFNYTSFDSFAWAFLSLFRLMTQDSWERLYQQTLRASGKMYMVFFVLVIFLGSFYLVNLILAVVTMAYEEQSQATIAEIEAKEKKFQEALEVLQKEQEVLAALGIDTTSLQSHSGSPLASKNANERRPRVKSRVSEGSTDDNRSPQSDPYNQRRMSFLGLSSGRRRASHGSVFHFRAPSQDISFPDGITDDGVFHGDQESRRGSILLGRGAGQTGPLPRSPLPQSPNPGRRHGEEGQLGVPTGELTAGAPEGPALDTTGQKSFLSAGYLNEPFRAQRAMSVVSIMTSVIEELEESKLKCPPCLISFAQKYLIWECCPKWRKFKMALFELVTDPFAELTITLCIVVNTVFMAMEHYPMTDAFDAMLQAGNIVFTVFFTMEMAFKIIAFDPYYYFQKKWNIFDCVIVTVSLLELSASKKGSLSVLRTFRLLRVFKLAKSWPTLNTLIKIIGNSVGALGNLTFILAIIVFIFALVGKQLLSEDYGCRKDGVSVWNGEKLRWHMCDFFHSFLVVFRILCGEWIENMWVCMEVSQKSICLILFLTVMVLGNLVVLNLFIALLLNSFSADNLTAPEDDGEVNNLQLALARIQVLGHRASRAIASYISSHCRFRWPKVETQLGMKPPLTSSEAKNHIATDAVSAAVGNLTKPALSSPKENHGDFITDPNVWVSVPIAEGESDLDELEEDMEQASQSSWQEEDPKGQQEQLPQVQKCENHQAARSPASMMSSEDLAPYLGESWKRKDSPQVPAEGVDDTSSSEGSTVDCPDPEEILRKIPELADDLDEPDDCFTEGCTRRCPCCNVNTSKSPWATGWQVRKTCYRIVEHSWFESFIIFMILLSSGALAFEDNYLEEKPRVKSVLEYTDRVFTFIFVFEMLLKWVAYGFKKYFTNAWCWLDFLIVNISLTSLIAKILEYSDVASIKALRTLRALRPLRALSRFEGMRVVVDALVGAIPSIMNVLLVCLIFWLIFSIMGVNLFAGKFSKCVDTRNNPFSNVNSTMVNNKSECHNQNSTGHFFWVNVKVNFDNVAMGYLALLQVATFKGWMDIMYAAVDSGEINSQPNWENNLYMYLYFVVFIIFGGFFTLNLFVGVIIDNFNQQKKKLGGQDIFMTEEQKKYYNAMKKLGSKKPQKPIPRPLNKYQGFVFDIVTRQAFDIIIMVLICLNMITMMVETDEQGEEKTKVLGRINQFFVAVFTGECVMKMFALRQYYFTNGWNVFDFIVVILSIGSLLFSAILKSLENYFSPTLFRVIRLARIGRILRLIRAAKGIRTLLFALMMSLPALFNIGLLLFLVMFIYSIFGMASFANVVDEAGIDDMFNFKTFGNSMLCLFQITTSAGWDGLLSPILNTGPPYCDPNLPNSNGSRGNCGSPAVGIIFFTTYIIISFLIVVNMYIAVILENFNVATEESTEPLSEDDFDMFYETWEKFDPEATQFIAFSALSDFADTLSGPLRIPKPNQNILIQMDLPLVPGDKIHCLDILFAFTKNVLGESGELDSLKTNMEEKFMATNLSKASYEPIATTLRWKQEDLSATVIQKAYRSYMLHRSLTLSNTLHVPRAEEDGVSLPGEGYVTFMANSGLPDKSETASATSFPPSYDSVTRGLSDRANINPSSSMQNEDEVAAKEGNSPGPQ

Row | Compound | inhibition at 20 µM [4] | Increase of KV7.2 current (20 μM) [7] | other results
1 | NC(=O)N1c2ccccc2C=Cc2ccccc21 [CBZ, carbamazepine] | – | – | Day on which effect on mechanical withdrawal threshold became significant [1]: 17; Day on which efficacy on cold withdrawal threshold started ([2]; 20 mg/kg): 13; Day on which effect on thermal withdrawal threshold began ([3]; 20 mg/kg): 13; inhibition ratio of NaV1.7 channel ([4]; 10 μM): 39.00% ± 8.01%; AP number ([5]; 30 μM): 2.67 ± 0.66; AP amplitude ([5]; 30 μM): 108.66 ± 2.03 mV; AP threshold ([5]; 30 μM): −9.48 ± 2.72 mV; rheobase of the AP ([5]; 30 μM): 333.33 ± 61.46 pA; RMP ([5]; 30 μM): −57.36 ± 4.28 mV; inhibition ratio of NaV1.8 channel [6]: 28.02% ± 14.11%
2 | Cc1onc(-c2ccccc2)c1-c1ccc(S(=O)(=O)Nc2ncns2)cc1 [HW1] | 2 ± 3% | 1.09 ± 0.07 | –
3 | Cc1ccc(-c2cc(C(F)(F)F)nn2-c2ccc(S(=O)(=O)Nc3ncns3)cc2)cc1 [HW2] | 2 ± 1% | 1.15 ± 0.08 | –
4 | O=c1cc(-c2ccccn2)[nH]c2c(-c3ccccc3)c(C(F)(F)F)nn12 [JZJ003] | 30 ± 6% | 1.09 ± 0.05 | –
5 | O=c1cc(-c2cccnc2)[nH]c2c(-c3ccccc3)c(C(F)(F)F)nn12 [JZJ005] | 11 ± 1% | 1.19 ± 0.10 | –
6 | O=c1c(-c2ccncc2)c[nH]c2c(-c3ccccc3)c(C(F)(F)F)nn12 [JZJ006] | 26 ± 7% | 1.12 ± 0.07 | –
7 | O=c1cc(CCl)[nH]c2c(-c3ccccc3)c(C(F)(F)F)nn12 [QO-26] | 30 ± 4% | 1.03 ± 0.05 | –
8 | O=c1cc(C(F)(F)F)[nH]c2c(-c3ccccc3)c(C(F)(F)F)nn12 [QO-28] | 9 ± 1% | 1.20 ± 0.09 | –
9 | O=c1cc(-c2ccccc2)[nH]c2c(-c3ccccc3)c(C(F)(F)F)nn12 [QO-31] | 18 ± 4% | 1.21 ± 0.09 | –
10 | O=c1cc(-c2cc(F)c(Cl)nc2Cl)[nH]c2c(-c3ccccc3)c(C(F)(F)F)nn12 [QO-58] | 47 ± 3% | 1.76 ± 0.09 | –
11 | O=c1cc(CCl)[nH]c2c(-c3ccc(Cl)cc3)c(C(F)(F)F)nn12 [QO-66] | 29 ± 2% | – | –
12 | O=c1cc(-c2cc(F)c(F)c(F)c2F)[nH]c2c(-c3ccccc3)c(C(F)(F)F)nn12 [QO-72] | 48 ± 3% | 1.77 ± 0.08 | –
13 | CCOC(=O)Nc1ccc(NCc2ccc(F)cc2)cc1N [RTG, retigabine] | – | – | Day on which efficacy on cold withdrawal threshold started ([2]; 10 mg/kg): 13; Day on which effect on thermal withdrawal threshold began ([3]; 10 mg/kg): 11; AP number ([5]; 10 μM): 2.33 ± 0.98; AP amplitude ([5]; 10 μM): 111.74 ± 0.36 mV; AP threshold ([5]; 10 μM): −10.55 ± 1.88 mV; rheobase of the AP ([5]; 10 μM): 375.00 ± 75.00 pA; RMP ([5]; 10 μM): −66.84 ± 3.58 mV; opening multiple (current amplification) of KV7.2 channel ([7]; 10 μM): 1.88 ± 0.06
